The source made the active and inactive calls. The rule behind the calls is not given here.
Columns and labels:
Colletotrichum acutatum [1] = test: Antifungal activity against Colletotrichum acutatum assessed as inhibition of fungal growth measured after 72 hr by 96-well microdilution assay; assay type: functional, organism-based
Summary of the method: (§1)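 Conidia were harvested from 7-10 day PDA cultures grown at 24 °C with a 12 h photoperiod, filtered through Miracloth, and set to 1.0 × 10^6 conidia/mL by A625. Six-point microdilution broth format used final concentrations of 1, 3.3, 10, 33, 100 and 333 µM, with captan as standard. Growth was read at A620 at 0-72 h (Phomopsis also 120 and 144 h). Two experiments were pooled; IC50 was taken as 50% growth reduction.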

Botrytis cinerea [2] = test: Antifungal activity against Botryotinia fuckeliana assessed as inhibition of fungal growth measured after 72 hr by 96-well microdilution assay; assay type: functional, organism-based; summary of the method: as §1
Fusarium oxysporum [3] = test: Antifungal activity against Fusarium oxysporum assessed as inhibition of fungal growth measured after 72 hr by 96-well microdilution assay; assay type: functional, organism-based; summary of the method: as §1
[4] = system: Colletotrichum gloeosporioides; test: Antifungal activity against Colletotrichum gloeosporioides assessed as inhibition of fungal growth measured after 72 hr by 96-well microdilution assay; assay type: functional, organism-based; summary of the method: as §1
Colletotrichum fragariae [5] = test: Antifungal activity against Colletotrichum fragariae assessed as inhibition of fungal growth measured after 72 hr by 96-well microdilution assay; assay type: functional, organism-based; summary of the method: as §1
Phomopsis obscurans [6] = test: Antifungal activity against Phomopsis obscurans assessed as inhibition of fungal growth measured after 120 hr by 96-well microdilution assay; assay type: functional, organism-based; conditions: Paraphomopsis obscurans; summary of the method: as §1
Fusarium oxysporum [7] = test: Antifungal activity against Fusarium oxysporum assessed as inhibition of fungal growth measured after 48 hr by 96-well microdilution assay; assay type: functional, organism-based; summary of the method: as §1
Colletotrichum acutatum [8] = test: Antifungal activity against Colletotrichum acutatum assessed as inhibition of fungal growth measured after 48 hr by 96-well microdilution assay; assay type: functional, organism-based; summary of the method: as §1
Botrytis cinerea [9] = test: Antifungal activity against Botryotinia fuckeliana assessed as inhibition of fungal growth measured after 48 hr by 96-well microdilution assay; assay type: functional, organism-based; summary of the method: as §1
Colletotrichum fragariae [10] = test: Antifungal activity against Colletotrichum fragariae assessed as inhibition of fungal growth measured after 48 hr by 96-well microdilution assay; assay type: functional, organism-based; summary of the method: as §1
[11] = system: Colletotrichum gloeosporioides; test: Antifungal activity against Colletotrichum gloeosporioides assessed as inhibition of fungal growth measured after 48 hr by 96-well microdilution assay; assay type: functional, organism-based; summary of the method: as §1
Phomopsis viticola [12] = test: Antifungal activity against Phomopsis viticola assessed as inhibition of fungal growth measured after 144 hr by 96-well microdilution assay
Phomopsis viticola [13] = test: Antifungal activity against Phomopsis viticola assessed as inhibition of fungal growth measured after 120 hr by 96-well microdilution assay
Colletotrichum fragariae [14] = test: Antifungal activity against Colletotrichum fragariae assessed as inhibition of fungal growth at 80 ug measured after 4 to 5 days by direct bioautography; assay type: functional; conditions: read-out: DIZ
Summary of the method: (§2)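 For TLC direct bioautography, developed plates were sprayed with a conidial suspension of the test fungus. Plates were incubated in a moisture chamber at 26 °C with a 12 h photoperiod. Zones of growth inhibition were measured as diameters 4-5 days after treatment and reported as mean zone dimensions (mm) ± SD.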

Colletotrichum acutatum [15] = test: Antifungal activity against Colletotrichum acutatum assessed as inhibition of fungal growth at 20 ug measured after 4 to 5 days by direct bioautography; assay type: functional; conditions: read-out: DIZ; summary of the method: as §2
Colletotrichum acutatum [16] = test: Antifungal activity against Colletotrichum acutatum assessed as inhibition of fungal growth at 80 ug measured after 4 to 5 days by direct bioautography; assay type: functional; conditions: read-out: DIZ; summary of the method: as §2
[17] = system: Colletotrichum gloeosporioides; test: Antifungal activity against Colletotrichum gloeosporioides assessed as inhibition of fungal growth at 20 ug measured after 4 to 5 days by direct bioautography; assay type: functional; conditions: read-out: DIZ; summary of the method: as §2
[18] = system: Colletotrichum gloeosporioides; test: Antifungal activity against Colletotrichum gloeosporioides assessed as inhibition of fungal growth at 80 ug measured after 4 to 5 days by direct bioautography; assay type: functional; conditions: read-out: DIZ; summary of the method: as §2
Colletotrichum fragariae [19] = test: Antifungal activity against Colletotrichum fragariae assessed as inhibition of fungal growth at 20 ug measured after 4 to 5 days by direct bioautography; assay type: functional; conditions: read-out: DIZ; summary of the method: as §2
Colletotrichum fragariae [20] = test: Growth stimulation of Colletotrichum fragariae up to 100 uM after 24 to 72 hr by 96-well microdilution assay; assay type: functional, organism-based; summary of the method: as §1
Phomopsis obscurans [21] = test: Antifungal activity against Phomopsis obscurans assessed as inhibition of fungal growth measured after 144 hr by 96-well microdilution assay; assay type: functional, organism-based; conditions: Paraphomopsis obscurans; summary of the method: as §1
Colletotrichum acutatum [22] = test: Antifungal activity against Colletotrichum acutatum assessed as inhibition of fungal growth at 90 uM measured after 72 hr by 96-well microdilution assay; assay type: functional; conditions: read-out: GI
Summary of the method: (§3)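 Initial three-point microdilution broth screen at final concentrations of 45, 90 and 135 µM, each in duplicate, against a conidial suspension adjusted photometrically to 1.0 × 10^6 conidia/mL. Growth was read as A620 at 0, 24, 48 and 72 h. Percent inhibition/stimulation means were pooled from two experiments replicated in time.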

Colletotrichum acutatum [23] = test: Antifungal activity against Colletotrichum acutatum assessed as inhibition of fungal growth at 90 uM measured after 48 hr by 96-well microdilution assay; assay type: functional; conditions: read-out: GI; summary of the method: as §3
Fusarium oxysporum [24] = test: Growth stimulation of Fusarium oxysporum at 333 uM after 24 to 72 hr by 96-well microdilution assay; assay type: functional, organism-based; summary of the method: as §1
[25] = system: Colletotrichum gloeosporioides; test: Growth stimulation of Colletotrichum gloeosporioides at 333 uM after 24 to 72 hr by 96-well microdilution assay; assay type: functional, organism-based; summary of the method: as §1
Colletotrichum fragariae [26] = test: Growth stimulation of Colletotrichum fragariae at 333 uM after 24 to 72 hr by 96-well microdilution assay; assay type: functional, organism-based; summary of the method: as §1
[27] = system: Colletotrichum gloeosporioides; test: Growth stimulation of Colletotrichum gloeosporioides up to 100 uM after 24 to 72 hr by 96-well microdilution assay; assay type: functional, organism-based; summary of the method: as §1

SMILES: O=C1C2CC=CCC2C(=O)N1SC(Cl)(Cl)Cl (centres undefined) [CAPTAN]
- IC50 (Colletotrichum acutatum [1]): 5.2 µM
- IC50 (Botrytis cinerea [2]): 2.8 µM
- IC50 (Fusarium oxysporum [3]): 16 µM
- IC50 [4]: 4.7 µM
- IC50 (Colletotrichum fragariae [5]): 3 µM
- IC50 (Phomopsis obscurans [6]): 1.1 µM
- IC50 (Fusarium oxysporum [7]): 2.8 µM
- IC50 (Colletotrichum acutatum [8]): 2.5 µM
- IC50 (Botrytis cinerea [9]): 1.4 µM
- IC50 (Colletotrichum fragariae [10]): 1.6 µM
- IC50 [11]: 2.1 µM
- IC50 (Phomopsis viticola [12]): < 1 µM
- IC50 (Phomopsis viticola [13]): < 1 µM

SMILES: CCCCC/C=C/C=C/C(=O)CCCCCCCC(=O)O
- zone of inhibition at 80 µg/disc (Colletotrichum fragariae [14]): 6 mm
- zone of inhibition at 20 µg/disc (Colletotrichum acutatum [15]): 8 mm
- zone of inhibition at 80 µg/disc (Colletotrichum acutatum [16]): 17 mm
- zone of inhibition at 20 µg/disc [17]: 6 mm
- IC50 (Colletotrichum acutatum [1]): > 333 µM
- IC50 (Botrytis cinerea [2]): > 333 µM
- IC50 (Fusarium oxysporum [3]): > 333 µM
- IC50 [4]: > 333 µM
- IC50 (Colletotrichum fragariae [5]): > 333 µM
- IC50 (Phomopsis obscurans [6]): 23 µM
- IC50 (Fusarium oxysporum [7]): > 333 µM
- IC50 (Colletotrichum acutatum [8]): > 333 µM
- IC50 (Botrytis cinerea [9]): 90 µM
- IC50 (Colletotrichum fragariae [10]): 91 µM
- IC50 [11]: > 333 µM
- zone of inhibition at 80 µg/disc [18]: 7 mm
- zone of inhibition at 20 µg/disc (Colletotrichum fragariae [19]): 4 mm
- IC50 (Phomopsis viticola [12]): 65 µM
- IC50 (Phomopsis viticola [13]): 110 µM

SMILES: CCCCCC(=O)/C=C\C=C\CCCCCCCC(=O)O
- zone of inhibition at 80 µg/disc (Colletotrichum fragariae [14]): 8 mm
- zone of inhibition at 20 µg/disc (Colletotrichum acutatum [15]): 4 mm
- zone of inhibition at 80 µg/disc (Colletotrichum acutatum [16]): 19 mm
- zone of inhibition at 20 µg/disc [17]: 6 mm
- IC50 (Colletotrichum acutatum [1]): > 333 µM
- IC50 (Botrytis cinerea [2]): > 333 µM
- IC50 (Fusarium oxysporum [3]): > 333 µM
- IC50 [4]: > 333 µM
- IC50 (Colletotrichum fragariae [5]): 270 µM
- IC50 (Phomopsis obscurans [6]): 4.5 µM
- IC50 (Fusarium oxysporum [7]): > 333 µM
- IC50 (Colletotrichum acutatum [8]): > 333 µM
- IC50 (Botrytis cinerea [9]): 120 µM
- IC50 (Colletotrichum fragariae [10]): 160 µM
- IC50 [11]: > 333 µM
- zone of inhibition at 80 µg/disc [18]: 7 mm
- zone of inhibition at 20 µg/disc (Colletotrichum fragariae [19]): 6 mm
- IC50 (Phomopsis viticola [12]): 38 µM
- IC50 (Phomopsis viticola [13]): 115 µM

SMILES: CCCCC/C=C\C=C\[C@@H](O)CCCCCCCC(=O)O
- zone of inhibition at 80 µg/disc (Colletotrichum fragariae [14]): 10 mm
- zone of inhibition at 20 µg/disc (Colletotrichum acutatum [15]): 5 mm
- zone of inhibition at 80 µg/disc (Colletotrichum acutatum [16]): 19 mm
- Activity (Colletotrichum fragariae [20]): Active
- growth inhibition (GI) (Phomopsis obscurans [21]): Dose-dependent effect
- inhibition of growth at 90 µM (Colletotrichum acutatum [22]): 37%
- inhibition of growth at 90 µM (Colletotrichum acutatum [23]): 79%
- zone of inhibition at 20 µg/disc [17]: 3 mm
- IC50 (Colletotrichum acutatum [1]): > 333 µM
- IC50 (Botrytis cinerea [2]): > 333 µM
- Activity (Fusarium oxysporum [24]): Active
- Activity [25]: inactive
- Activity (Colletotrichum fragariae [26]): inactive
- Activity [27]: Active
- IC50 (Fusarium oxysporum [3]): > 333 µM
- IC50 [4]: > 333 µM
- IC50 (Colletotrichum fragariae [5]): > 333 µM
- IC50 (Phomopsis obscurans [6]): 10 µM
- IC50 (Fusarium oxysporum [7]): > 333 µM
- IC50 (Colletotrichum acutatum [8]): > 333 µM
- IC50 (Botrytis cinerea [9]): > 333 µM
- IC50 (Colletotrichum fragariae [10]): > 333 µM
- IC50 [11]: > 333 µM
- zone of inhibition at 80 µg/disc [18]: 7 mm
- zone of inhibition at 20 µg/disc (Colletotrichum fragariae [19]): 6 mm
- IC50 (Phomopsis viticola [12]): 100 µM
- growth inhibition (GI) (Phomopsis viticola [12]): Dose-dependent effect
- IC50 (Phomopsis viticola [13]): > 333 µM
